Experimental data taken from ChEMBL document CHEMBL1121369, “Antihypertensive (2-aminoethyl)thiourea derivatives. 1” (J Med Chem, 1980).
“And” between values parts separate entries of the source, which are not always exact repeats. Equal entries are not always repeated.

Columns and labels:
Rattus norvegicus [1] = assay: Compound is measured for oral antihypertensive activity in groups of 6-12 deoxy-corticosterone-sodium hypertensive (DOCA-Na) rats at 1 mg/kg; format: functional
In short: (§1)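 DOCA-Na rats were given two weeks to become hypertensive (systolic above 200 mmHg) and were then dosed orally, in groups of 6–12 and unanesthetized. Rats were warmed for 5–10 min at 37–38 °C and restrained. Systolic tail pressure was read with a cuff and pneumatic pulse transducer, before dosing and at 1, 3, 6 and 24 h post-dose.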

Rattus norvegicus [2] = assay: Compound is measured for oral antihypertensive activity in groups of 6-12 deoxy-corticosterone-sodium hypertensive (DOCA-Na) rats at 5 mg/kg; Range is 10-15%; format: functional; in short: as §1
Rattus norvegicus [3] = assay: Compound is measured for oral antihypertensive activity in groups of 6-12 deoxy-corticosterone-sodium hypertensive (DOCA-Na) rats at 10 mg/kg(fall in systolic blood pressure 6-24 hr after dosing); format: functional, Artery; in short: as §1
Rattus norvegicus [4] = assay: Compound is measured for oral antihypertensive activity in groups of 6-12 conscious spontaneously hypertensive rats at 0.5 mg/kg; format: functional
In short: (§2)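 Male spontaneously hypertensive rats of Wistar–Okamoto origin (12–15 weeks old, bred in-house) were dosed orally, in groups of 6–12 and conscious. Each rat was warmed for 5–10 min at 37–38 °C, then restrained. Systolic pressure was read indirectly at the tail with an occluding cuff and a piezoelectric pulse transducer, before dosing and at 1, 3, 6 and 24 h after.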

Rattus norvegicus [5] = assay: Compound is measured for oral antihypertensive activity in groups of 6-12 conscious spontaneously hypertensive rats at 10 mg/kg(fall in systolic blood pressure 6-24 hr after dosing); format: functional, Artery; in short: as §2
Rattus norvegicus [6] = assay: Compound is measured for oral antihypertensive activity in groups of 6-12 conscious spontaneously hypertensive rats at 1 mg/kg (fall in systolic blood pressure 6-24 hr after dosing); format: functional, Artery; in short: as §2
Rattus norvegicus [7] = assay: Compound is measured for oral antihypertensive activity in groups of 6-12 conscious spontaneously hypertensive rats at 100 mg/kg; format: functional; in short: as §2
Rattus norvegicus [8] = assay: Compound is measured for oral antihypertensive activity in groups of 6-12 conscious spontaneously hypertensive rats at 250 mg/kg; format: functional; in short: as §2
Rattus norvegicus [9] = assay: Compound is measured for oral antihypertensive activity in groups of 6-12 deoxy-corticosterone-sodium hypertensive (DOCA-Na) rats at 10 mg/kg; Range is 10-15%; format: functional; in short: as §1
Rattus norvegicus [10] = assay: Compound is measured for oral antihypertensive activity in groups of 6-12 conscious spontaneously hypertensive rats at 250 mg/kg; Range is 10-15%; format: functional; in short: as §2
Rattus norvegicus [11] = assay: Compound is measured for oral antihypertensive activity in groups of 6-12 conscious spontaneously hypertensive rats at 85 mg/kg; format: functional; in short: as §2
Rattus norvegicus [12] = assay: Compound is measured for oral antihypertensive activity in groups of 6-12 conscious spontaneously hypertensive rats at 175 mg/kg; format: functional; in short: as §2
Rattus norvegicus [13] = assay: Compound is measured for oral antihypertensive activity in groups of 6-12 conscious spontaneously hypertensive rats at 1 mg/kg; Range is 15-20%; format: functional; in short: as §2
Rattus norvegicus [14] = assay: Compound is measured for oral antihypertensive activity in groups of 6-12 conscious spontaneously hypertensive rats at 60 mg/kg; format: functional; in short: as §2
Rattus norvegicus [15] = assay: Compound is measured for oral antihypertensive activity in groups of 6-12 conscious spontaneously hypertensive rats at 100 mg/kg; Range is 15-20%; format: functional; in short: as §2
Rattus norvegicus [16] = assay: Compound is measured for oral antihypertensive activity in groups of 6-12 conscious spontaneously hypertensive rats at 10 mg/kg; format: functional; in short: as §2
Rattus norvegicus [17] = assay: Compound is measured for oral antihypertensive activity in groups of 6-12 conscious spontaneously hypertensive rats at 160 mg/kg; Range is 15-20%; format: functional; in short: as §2
Rattus norvegicus [18] = assay: Compound is measured for oral antihypertensive activity in groups of 6-12 deoxy-corticosterone-sodium hypertensive (DOCA-Na) rats at 10 mg/kg; format: functional; in short: as §1
Rattus norvegicus [19] = assay: Compound is measured for oral antihypertensive activity in groups of 6-12 conscious spontaneously hypertensive rats at 10 mg/kg; Range is 15-20%; format: functional; in short: as §2
Rattus norvegicus [20] = assay: Compound is measured for oral antihypertensive activity in groups of 6-12 deoxy-corticosterone-sodium hypertensive (DOCA-Na) rats at 60 mg/kg(fall in systolic blood pressure 6-24 h after dosing); format: functional, Artery; in short: as §1
Canis familiaris [21] = assay: (§3) Oral dose required to cause 20% fall in blood pressure; format: functional, Canis lupus familiaris
Monkey = assay: (§4) Oral dose required to cause 20% fall in sedation; Increase in foot shock rate; format: functional
In short: (§5)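 Male Charles River C-D rats and squirrel monkeys were trained to press a lever at a stable rate to postpone a 5-s foot shock, given every 20 s on failure. Drugs were given orally, with control sessions before, between and after test sessions. Avoidance-rate decrease and the increase in shocks/hour were recorded. Significance threshold: a 12% decrease or 4 extra shocks/hour (p ≤ 0.05).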

Rattus norvegicus [22] = assay: as §3; format: functional
Rattus norvegicus [23] = assay: Compound is measured for oral antihypertensive activity in groups of 6-12 deoxy-corticosterone-sodium hypertensive (DOCA-Na) rats at 0.5 mg/kg; format: functional; in short: as §1
[24] = Therapeutic ratio is oral dose producing sedation/reduction in blood pressure; format: ADME, tissue-based
in vivo = conditions: blood, po
Rattus norvegicus [25] = assay: Compound is measured for oral antihypertensive activity in groups of 6-12 conscious spontaneously hypertensive rats at 45 mg/kg; Range is 10-15%; format: functional; in short: as §2
Rattus norvegicus [26] = assay: Compound is measured for oral antihypertensive activity in groups of 6-12 conscious spontaneously hypertensive rats at 50 mg/kg(fall in systolic blood pressure 6-24 hr after dosing); format: functional, Artery; in short: as §2
Rattus norvegicus [27] = assay: Compound is measured for oral antihypertensive activity in groups of 6-12 conscious spontaneously hypertensive rats at 30 mg/kg; format: functional; in short: as §2
Rattus norvegicus [28] = assay: Compound is measured for oral antihypertensive activity in groups of 6-12 conscious spontaneously hypertensive rats at 200 mg/kg; Range is 15-20%; format: functional; in short: as §2
Canis familiaris [29] = assay: Oral dose required to cause 20% fall in sedation; Range is 30-60; format: functional, Canis lupus familiaris
Rattus norvegicus [30] = assay: Oral dose required to cause 20% fall in sedation; Decrease spontaneous motor activity; format: functional
In short: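 Normotensive rats were dosed orally. Spontaneous motor activity was counted with an electronic motility meter over a 10-min period starting 1 h after dosing. The dose was estimated from dose–response curves, with 95% fiducial limits.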

Rattus norvegicus [31] = assay: as §4; format: functional; in short: as §5
Rattus norvegicus [32] = assay: Compound is measured for oral antihypertensive activity in groups of 6-12 deoxy-corticosterone-sodium hypertensive (DOCA-Na) rats at 1 mg/kg; Range is 15-20%; format: functional; in short: as §1
Rattus norvegicus [33] = assay: Compound is measured for oral antihypertensive activity in groups of 6-12 deoxy-corticosterone-sodium hypertensive (DOCA-Na) rats at 10 mg/kg (fall in systolic blood pressure 6-24 hr after dosing); format: functional, Artery; in short: as §1
Rattus norvegicus [34] = assay: Compound is measured for oral antihypertensive activity in groups of 6-12 conscious spontaneously hypertensive rats at 10 mg/kg (fall in systolic blood pressure 6-24 hr after dosing); format: functional, Artery; in short: as §2
[35] = Therapeutic ratio is oral dose producing sedation/reduction in blood pressure; Range is 30-60; format: ADME, tissue-based
Rattus norvegicus [36] = assay: Compound is measured for oral antihypertensive activity in groups of 6-12 conscious spontaneously hypertensive rats at 75 mg/kg; format: functional; in short: as §2
Rattus norvegicus [37] = assay: Compound is measured for oral antihypertensive activity in groups of 6-12 deoxy-corticosterone-sodium hypertensive (DOCA-Na) rats at 10 mg/kg; Range is 15-20%; format: functional; in short: as §1

NCC/N=C(\S)Nc1cccc(Cl)c1Cl.O=C(O)/C=C\C(=O)O
Effect (Rattus norvegicus [1]): <10% | Effect (Rattus norvegicus [2]): 10% | Effect (Rattus norvegicus [3]): >20% | Effect (Rattus norvegicus [4]): <10% | Effect (Rattus norvegicus [5]): >20% | Effect (Rattus norvegicus [6]): >20%

CNCC/N=C(\S)Nc1c(Cl)cccc1Cl.O=C(O)/C=C\C(=O)O
Effect (Rattus norvegicus [7]): <10%

N/N=C(\S)Nc1c(Cl)cccc1Cl
Effect (Rattus norvegicus [8]): <10%

NCC/N=C(\N)Nc1c(Cl)cccc1Cl
Effect (Rattus norvegicus [9]): 10% | Effect (Rattus norvegicus [10]): 10%

CNCCN(C)/C(S)=N/c1c(Cl)cccc1Cl.O=C(O)/C=C\C(=O)O
Effect (Rattus norvegicus [11]): <10%

OCC/N=C(\S)Nc1c(Cl)cccc1Cl
Effect (Rattus norvegicus [12]): <10%

NCC/N=C(\S)Nc1c(Br)cccc1Br
Effect (Rattus norvegicus [3]): >20% | Effect (Rattus norvegicus [13]): 15% | Effect (Rattus norvegicus [5]): >20%

CN1CCN(/C(S)=N/c2c(Cl)cccc2Cl)CC1.Cl
Effect (Rattus norvegicus [14]): <10%

NCC/N=C(\S)Nc1c(Cl)cc(Cl)cc1Cl.O=C(O)/C=C\C(=O)O
Effect (Rattus norvegicus [15]): 15% | Effect (Rattus norvegicus [16]): <10%

CN1CCN(CC/N=C(\S)Nc2c(Cl)cccc2Cl)CC1.Cl.Cl
Effect (Rattus norvegicus [17]): 15%

COc1cccc(OC)c1/N=C(\S)NCCN.O=C(O)/C=C\C(=O)O
Effect (Rattus norvegicus [7]): <10%

NCCNC(=O)Nc1c(Cl)cccc1Cl
Effect (Rattus norvegicus [18]): <10% | Effect (Rattus norvegicus [8]): <10%

Cc1ccc(/N=C(\S)NCCN)c(Cl)c1.O=C(O)/C=C\C(=O)O
Effect (Rattus norvegicus [7]): <10%

NS(=O)(=O)CC/N=C(\S)Nc1c(Cl)cccc1Cl
Effect (Rattus norvegicus [15]): 15%

CCO.NCC/N=C(\S)Nc1c(F)cccc1F.O=C(O)CCC(=O)O
Effect (Rattus norvegicus [18]): <10% | Effect (Rattus norvegicus [16]): <10%

Cl.N=C(N)CC/N=C(\S)Nc1c(Cl)cccc1Cl
Effect (Rattus norvegicus [7]): <10%

NC(=O)CC/N=C(\S)Nc1c(Cl)cccc1Cl
Effect (Rattus norvegicus [7]): <10%

Cc1cccc(C)c1/N=C(\S)NCCN.O=C(O)CCC(=O)O
Effect (Rattus norvegicus [3]): >20% | Effect (Rattus norvegicus [19]): 15%

N/C(S)=N/c1c(Cl)cccc1Cl
Effect (Rattus norvegicus [14]): <10% | Effect (Rattus norvegicus [20]): < 10%

O=C(O)CC/N=C(\S)Nc1c(Cl)cccc1Cl
Effect (Rattus norvegicus [7]): <10%

Clc1cccc(Cl)c1NC1=NCCN1 [CLONIDINE]
Dose (Canis familiaris [21]): 0.3 mg/kg | Dose (Monkey): 0.7 mg/kg | Dose (Rattus norvegicus [22]): 0.06 mg/kg | Effect (Rattus norvegicus [23]): >20% | Effect (Rattus norvegicus [4]): >20% | Ratio [24]: 3 | selectivity ratio [24]: 1.83 | selectivity ratio (in vivo): 0.8

CCN(CC)CC/N=C(\S)Nc1c(Cl)cccc1Cl.Cl
Effect (Rattus norvegicus [25]): 10%

NCC/N=C(\S)Nc1c(Cl)cc([N+](=O)[O-])cc1Cl.O=C(O)/C=C\C(=O)O
Effect (Rattus norvegicus [26]): >20% | Effect (Rattus norvegicus [16]): <10%

Cl.S=C(NCCN1CCCCC1)Nc1c(Cl)cccc1Cl
Effect (Rattus norvegicus [27]): <10%

NCCC/N=C(\S)Nc1c(Cl)cccc1Cl
Effect (Rattus norvegicus [28]): 15%

Cl.NCC/N=C(\S)Nc1ccccc1
Effect (Rattus norvegicus [16]): <10%

CC(=O)NCC/N=C(\N)Nc1c(Cl)cccc1Cl
Effect (Rattus norvegicus [18]): <10% | Effect (Rattus norvegicus [8]): <10%

Cc1ccc(/N=C(\S)NCCN)c(C)c1.O=C(O)/C=C\C(=O)O
Effect (Rattus norvegicus [7]): <10%

NCC/N=C(\S)Nc1c(Cl)cccc1Cl.O=C(O)/C=C\C(=O)O
Dose (Canis familiaris [21]): 1 mg/kg | Dose (Canis familiaris [29]): 30 mg/kg | Dose (Rattus norvegicus [30]): 0.69 mg/kg | Dose (Monkey): >64 mg/kg | Dose (Rattus norvegicus [31]): 1.7 mg/kg | Dose (Rattus norvegicus [22]): 2.4 mg/kg | Effect (Rattus norvegicus [23]): <10% | Effect (Rattus norvegicus [32]): 15% | Effect (Rattus norvegicus [33]): >20% | Effect (Rattus norvegicus [4]): <10% | Effect (Rattus norvegicus [13]): 15% | Effect (Rattus norvegicus [34]): >20% | Ratio [24]: 0.28 and 0.71 | selectivity ratio [35]: 30

N#CCCNC(=S)Nc1c(Cl)cccc1Cl
Effect (Rattus norvegicus [36]): <10%

CCOC(=O)CC/N=C(\S)Nc1c(Cl)cccc1Cl
Effect (Rattus norvegicus [7]): <10%

CS/C(=N\CCN)Nc1c(Cl)cccc1Cl
Effect (Rattus norvegicus [37]): 15% | Effect (Rattus norvegicus [19]): 15%
